Assay results as given in ChEMBL document CHEMBL4411280, “Synthesis, structure activity relationship and in vitro anti-influenza virus activity of novel polyphenol-pentacyclic triterpene conjugates” (Eur J Med Chem, 2019).
Calls of active or inactive are those of the source. No cut-off for these calls is given here.

What was measured:
[1] = molecular target: Hemagglutinin (Influenza A virus (A/Puerto Rico/8/1934(H1N1)), UniProt P03452); experiment: Binding affinity to recombinant Influenza A virus (A/California/04/2009 (H1N1)) hemagglutinin by SPR assay
Summary of the method: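 HA immobilised on the sensor chip to about 16,000 RU. Compounds injected as analytes at various concentrations in PBS-P running buffer (10 mM phosphate, 2.7 mM KCl, 137 mM NaCl, 0.05% P20, […]), with 60 s contact and 60 s dissociation. KD determined.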

MDCK = experiment: Cytotoxicity against MDCK cells at 50 uM after 40 hrs by CellTiter-Glo assay; assay type: cell-based, Canis lupus familiaris; conditions: dog
Summary of the method: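 Single-concentration toxicity screen at 50 μM final on MDCK cells for 40 h, read by CellTiter-Glo. 0.5% DMSO final as negative control. Triplicate experiments, standard deviations shown.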

Influenza A virus [2] = experiment: Antiviral activity against Influenza A virus A/WSN/33/H1N1 infected in MDCK cells assessed as reduction in virus-induced cytopathic effect at 50 uM after 40 hrs by CellTiter-Glo assay; assay type: functional, organism-based
Summary of the method: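 Single-concentration screen at 50 μM final. MDCK cells infected with A/WSN/33 (H1N1) at MOI 0.1 in DMEM/1% FBS with TPCK-trypsin for 40 h, viability by CellTiter-Glo. 0.5% DMSO final as negative control, oseltamivir as positive control. Triplicate experiments, standard deviations shown.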

Influenza A virus [3] = experiment: Antiviral activity against Influenza A virus A/WSN/33/H1N1 infected in MDCK cells assessed as reduction in virus-induced cytopathic effect after 40 hrs by CellTiter-Glo assay; assay type: functional, organism-based; conditions: A/WSN/33/H1N1, MDCK
Summary of the method: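 MDCK cells seeded overnight, infected with influenza A/WSN/33 (H1N1) at MOI 0.1. Kept in DMEM with 1% FBS, test compound, TPCK-treated trypsin and 1% final DMSO for 40 h. Cell viability read by CellTiter-Glo luminescence. IC50 taken from dose-response.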

[4] = Cytotoxicity against MDCK cells after 40 hrs by CellTiter-Glo assay; assay type: cell-based, Canis lupus familiaris; conditions: dog
Summary of the method: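 MDCK cells grown overnight in medium with 1% FBS, then exposed to increasing compound concentrations for 40 h. Viability measured by CellTiter-Glo luminescence, and CC50 derived from it.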

[5] = molecular target: Hemagglutinin (Influenza A virus) (UniProt B4URE7); experiment: Inhibition of Influenza A virus A/WSN/33/H1N1 HA-mediated hemagglutination of chicken RBC measured after 30 mins
Summary of the method: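 Compound serially diluted 3-fold in saline and mixed with an equal volume of A/WSN/33 virus (2 HA units). Freshly prepared chicken RBCs (1% v/v in saline) added. Incubated 30 min at room temperature, then agglutination scored visually. PBS as negative control, anti-HA antibody tested in parallel.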

Chain of Hemagglutinin (Influenza A virus (A/Puerto Rico/8/1934(H1N1)), UniProt P03452) (P03452 whole entry): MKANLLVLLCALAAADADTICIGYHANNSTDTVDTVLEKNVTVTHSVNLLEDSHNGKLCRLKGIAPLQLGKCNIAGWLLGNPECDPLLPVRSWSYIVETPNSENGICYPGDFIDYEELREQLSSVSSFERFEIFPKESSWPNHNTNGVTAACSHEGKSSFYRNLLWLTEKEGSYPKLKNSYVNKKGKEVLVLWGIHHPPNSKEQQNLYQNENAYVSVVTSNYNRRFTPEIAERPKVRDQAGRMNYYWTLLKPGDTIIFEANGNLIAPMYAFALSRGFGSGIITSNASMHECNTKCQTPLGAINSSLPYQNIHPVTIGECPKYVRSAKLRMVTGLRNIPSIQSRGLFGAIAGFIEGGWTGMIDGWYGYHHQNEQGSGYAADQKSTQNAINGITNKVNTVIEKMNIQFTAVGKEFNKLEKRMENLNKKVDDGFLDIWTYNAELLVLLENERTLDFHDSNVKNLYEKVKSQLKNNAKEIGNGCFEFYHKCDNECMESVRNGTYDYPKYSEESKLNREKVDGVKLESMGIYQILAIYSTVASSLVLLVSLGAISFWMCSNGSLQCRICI
Chain of Hemagglutinin (Influenza A virus) (B4URE7 as listed by the source): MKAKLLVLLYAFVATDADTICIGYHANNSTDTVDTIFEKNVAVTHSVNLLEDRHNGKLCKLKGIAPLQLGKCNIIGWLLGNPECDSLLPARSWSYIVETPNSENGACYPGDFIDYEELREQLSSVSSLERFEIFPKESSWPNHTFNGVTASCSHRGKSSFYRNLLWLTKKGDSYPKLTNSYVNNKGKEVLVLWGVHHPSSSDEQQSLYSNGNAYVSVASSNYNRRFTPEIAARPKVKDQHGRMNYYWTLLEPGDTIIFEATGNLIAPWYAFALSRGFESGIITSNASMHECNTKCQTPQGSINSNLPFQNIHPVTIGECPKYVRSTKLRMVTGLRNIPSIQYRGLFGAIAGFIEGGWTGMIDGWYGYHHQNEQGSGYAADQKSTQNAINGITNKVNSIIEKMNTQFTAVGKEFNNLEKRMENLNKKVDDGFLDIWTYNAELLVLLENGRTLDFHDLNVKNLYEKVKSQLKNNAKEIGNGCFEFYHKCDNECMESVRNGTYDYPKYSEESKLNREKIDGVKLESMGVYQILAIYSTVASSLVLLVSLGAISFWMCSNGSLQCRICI

| Compound | Kd [1] [µM] | Activity (MDCK) | Activity (Influenza A virus [2]) | IC50 (Influenza A virus [3]) [µM] | CC50 at 40 h [4] [µM] | inhibition [5] |
| --- | --- | --- | --- | --- | --- | --- |
| C[C@H]1[C@H](C)CC[C@]2(C(=O)O)CC[C@]3(C)C(=CC[C@@H]4[C@@]5(C)CC[C@H](O)C(C)(C)[C@@H]5CC[C@]43C)[C@H]12 [URSOLIC ACID] | 46.5 |  |  |  |  |  |
| CC1(C)CC[C@]2(C(=O)NCCNC(=O)c3ccccc3O)CC[C@]3(C)C(=CC[C@@H]4[C@@]5(C)CC[C@H](O)C(C)(C)[C@@H]5CC[C@]43C)[C@@H]2C1 | 36 | Non-Toxic | Active | 7.65 | > 100 |  |
| C[C@H]1[C@H](C)CC[C@]2(C(=O)NCCNC(=O)c3ccccc3O)CC[C@]3(C)C(=CC[C@@H]4[C@@]5(C)CC[C@H](O)C(C)(C)[C@@H]5CC[C@]43C)[C@H]12 | 15.6 | Non-Toxic | Active | 5.8 | > 100 | Dose-dependent effect |
| CC1(C)CC[C@]2(C(=O)NCCNC(=O)c3ccccc3O)[C@H](O)C[C@]3(C)C(=CC[C@@H]4[C@@]5(C)CC[C@H](O)C(C)(C)[C@@H]5CC[C@]43C)[C@@H]2C1 |  | Non-Toxic | Active | 5.84 | > 100 |  |
| C[C@H]1[C@H](C)CC[C@]2(C(=O)NCCNC(=O)/C=C/c3ccccc3)CC[C@]3(C)C(=CC[C@@H]4[C@@]5(C)CC[C@H](O)C(C)(C)[C@@H]5CC[C@]43C)[C@H]12 |  | Non-Toxic | Active | 18.3 | > 100 |  |
